Source: ChEMBL document CHEMBL3124885, “Discovery of 7-tetrahydropyran-2-yl chromans: β-site amyloid precursor protein cleaving enzyme 1 (BACE1) inhibitors that reduce amyloid β-protein (Aβ) in the central nervous system” (J Med Chem, 2014)

Experiments:
[1] = Ratio of unbound drug level in brain to plasma in CD-1 mouse measured at 1 hr; assay type: ADME; settings: mouse, 1 h
Method in brief: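 Male CD-1 mice given 10 mg/kg po, 3 per cohort; plasma and brain collected at 1 and 4 h. Free brain/plasma ratio from unbound concentrations; coverage ratio = free brain concentration divided by HEK293 Aβ₁₋₄₀ cell IC50.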

[2] = Unbound plasma concentration in Hartley guinea pig at 60 mg/kg, po measured at 5 hrs; assay type: ADME, organism-based, Cavia porcellus; design: dose 60 mg/kg, route oral; settings: in vivo
Method in brief: (§1)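 Male Hartley guinea pigs were dosed orally at 30, 60 or 100 mg/kg, with six or eight animals per cohort. The vehicle was either a suspension in 1% CMC/0.5% Tween/5 mM citrate in H₂O or a 40/10/50 PEG/EtOH/H₂O solution, depending on compound. Unbound plasma concentration was sampled at 1–12 h post-dose alongside brain, CSF and CSF Aβ₁₋₄₀.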

[3] = Fraction unbound in Hartley guinea pig brain at 60 mg/kg, po measured at 5 hrs; assay type: ADME, organism-based, Cavia porcellus; design: dose 60 mg/kg, route oral; settings: in vivo
[4] = system: Brain; assay: Fraction unbound in CD-1 mouse brain at 10 mg/kg, po measured at 4 hrs; assay type: ADME, organism-based; design: dose 10 mg/kg, route oral; settings: in vivo
Method in brief: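 Male CD-1 mice, 3 per cohort, dosed 10 mg/kg orally; brains harvested at 1 and 4 h.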

[5] = system: Plasma; assay: Unbound plasma concentration in cynomolgus monkey at 0.5 mg/kg, iv and 100 mg/kg, po measured at 4 hrs; assay type: ADME, organism-based, Macaca fascicularis; settings: in vivo
Method in brief: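 Female cynomolgus monkeys, three per dosing route, received 0.5 mg/kg iv and 100 mg/kg po. Unbound plasma concentration was reported at 2 h and 4 h post-dose.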

[6] = Unbound plasma concentration in Hartley guinea pig at 30 mg/kg, po measured at 3 hrs; assay type: ADME, organism-based, Cavia porcellus; design: dose 30 mg/kg, route oral; settings: in vivo; method in brief: as §1
[7] = system: Mus musculus; assay: Hepatic clearance in CD-1 mouse at 3 mg/kg, iv; assay type: ADME, organism-based, Liver; design: dose 3 mg/kg, route intravenous; settings: in vivo
Method in brief: (§2)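 Male CD-1 mice, 3 per cohort, dosed 3 mg/kg iv and 10 mg/kg po; plasma drawn at 1 and 4 h, brains harvested from oral groups only. Formulations varied by compound: 40% PEG 400/10% EtOH/50% H₂O; 30% captisol in H₂O; iv 50 mM citrate in saline (pH 4); po 1% CMC/0.5% Tween/5 mM citrate in H₂O.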

[8] = Fraction unbound in Hartley guinea pig brain at 100 mg/kg, po measured at 3 hrs; assay type: ADME, organism-based, Cavia porcellus; design: dose 100 mg/kg, route oral; settings: in vivo
[9] = Drug uptake in Hartley guinea pig CSF at 60 mg/kg, po measured at 5 hrs; assay type: ADME, organism-based, Cavia porcellus, Cerebrospinal fluid; design: dose 60 mg/kg, route oral; settings: read-out: Drug uptake
Method in brief: (§3)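 Male Hartley guinea pigs, oral dosing (CMC/Tween/citrate suspension or PEG/EtOH/H₂O solution), six or eight animals per cohort; CSF drug concentration (nM) measured at each time point.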

[10] = Ratio of unbound drug level in brain to plasma in Hartley guinea pig at 60 mg/kg, po measured at 1 hr; assay type: ADME, organism-based, Cavia porcellus; design: dose 60 mg/kg, route oral; settings: brain and plasma (unbound), read-out: K(p,uu,brain)
Method in brief: (§4)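 Male Hartley guinea pigs given single oral doses of 30, 60 or 100 mg/kg in 1% CMC/0.5% Tween/5 mM citrate in H₂O, 6–8 animals per cohort. Plasma, brain and CSF sampled at 1–12 h; free brain to free plasma ratio computed.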

[11] = Clearance in Hartley guinea pig liver microsomes at 1 uM after 20 mins by LC-MS/MS analysis in presence of NADPH; assay type: ADME, Cavia porcellus, Microsome; settings: read-out: CLH
[12] = Ratio of unbound drug level in brain to plasma in Sprague-Dawley rat at 60 mg/kg, po measured at 3 hrs; assay type: ADME, organism-based; design: dose 60 mg/kg, route oral; settings: brain and plasma (unbound), read-out: K(p,uu,brain)
Method in brief: (§5)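 Male Sprague–Dawley rats dosed 60 mg/kg po in 1% CMC/0.5% Tween/5 mM citrate in H₂O; plasma, brain and CSF taken at 1, 3, 5, 8 and 12 h; unbound plasma and brain levels and their ratio determined.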

[13] = system: Plasma; assay: Unbound plasma concentration in Sprague-Dawley rat at 60 mg/kg, po measured at 1 hr; assay type: ADME, organism-based; design: dose 60 mg/kg, route oral; settings: in vivo
Method in brief: (§6)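 Male Sprague-Dawley rats were given a single 60 mg/kg oral dose in 1% CMC/0.5% Tween/5 mM citrate in H₂O. Free plasma concentration was determined at 1, 3, 5, 8 and 12 h. Brain, CSF and CSF Aβ₁₋₄₀ were sampled at the same times.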

[14] = Ratio of unbound drug level in brain to plasma in Sprague-Dawley rat at 60 mg/kg, po measured at 1 hr; assay type: ADME, organism-based; design: dose 60 mg/kg, route oral; settings: brain and plasma (unbound), read-out: K(p,uu,brain); method in brief: as §5
[15] = Ratio of unbound drug level in brain to plasma in Hartley guinea pig at 60 mg/kg, po measured at 8 hrs; assay type: ADME, organism-based, Cavia porcellus; design: dose 60 mg/kg, route oral; settings: brain and plasma (unbound), read-out: K(p,uu,brain); method in brief: as §4
[16] = system: Plasma; assay: Unbound plasma concentration in CD-1 mouse at 3 mg/kg, iv and 10 mg/kg, po measured at 1 hr; assay type: ADME, organism-based; settings: in vivo; method in brief: as §2
[17] = Drug uptake in cynomolgus monkey CSF at 0.5 mg/kg, iv and 100 mg/kg, po measured at 4 hrs; assay type: ADME, organism-based, Macaca fascicularis, Cerebrospinal fluid; settings: read-out: Drug uptake
Method in brief: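 Female cynomolgus monkeys, 3 per dosing route; iv formulation PEG400/EtOH/water (40/10/50) solution; oral suspension in 1% CMC, 0.5% Tween 80, 5 mM citrate buffer; CSF concentration measured.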

[18] = system: Rattus norvegicus; assay: Hepatic clearance in Sprague-Dawley rat at 3 mg/kg, iv; assay type: ADME, organism-based, Liver; design: dose 3 mg/kg, route intravenous; settings: in vivo
Method in brief: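 Male Sprague–Dawley rats, 3 per cohort, iv 3 mg/kg in 30% captisol/5 mM citrate in saline; po 60 mg/kg in 1% CMC/0.5% Tween/5 mM citrate in H₂O.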

[19] = system: Plasma; assay: Unbound plasma concentration in Sprague-Dawley rat at 60 mg/kg, po measured at 8 hrs; assay type: ADME, organism-based; design: dose 60 mg/kg, route oral; settings: in vivo; method in brief: as §6
[20] = Drug uptake in Sprague-Dawley rat CSF at 60 mg/kg, po measured at 3 hrs; assay type: ADME, organism-based, Cerebrospinal fluid; design: dose 60 mg/kg, route oral; settings: read-out: Drug uptake
Method in brief: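 Male Sprague−Dawley rats dosed orally at 60 mg/kg in 1% CMC/0.5% Tween/5 mM citrate in H₂O; CSF compound concentration (nM) at 1–12 h.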

[21] = Drug uptake in Hartley guinea pig CSF at 60 mg/kg, po measured at 3 hrs; assay type: ADME, organism-based, Cavia porcellus, Cerebrospinal fluid; design: dose 60 mg/kg, route oral; settings: read-out: Drug uptake; method in brief: as §3
[22] = system: Plasma; assay: Unbound plasma concentration in Sprague-Dawley rat at 60 mg/kg, po measured at 12 hrs; assay type: ADME, organism-based; design: dose 60 mg/kg, route oral; settings: in vivo; method in brief: as §6
[23] = Cmax in cynomolgus monkey CSF at 100 mg/kg, po measured at 2 hrs; assay type: ADME, organism-based, Macaca fascicularis, Cerebrospinal fluid; design: dose 100 mg/kg, route oral
[24] = Drug uptake in Hartley guinea pig CSF at 30 mg/kg, po measured at 3 hrs; assay type: ADME, organism-based, Cavia porcellus, Cerebrospinal fluid; design: dose 30 mg/kg, route oral; settings: read-out: Drug uptake; method in brief: as §3
[25] = Ratio of unbound drug level in brain to plasma in Sprague-Dawley rat at 60 mg/kg, po measured at 8 hrs; assay type: ADME, organism-based; design: dose 60 mg/kg, route oral; settings: brain and plasma (unbound), read-out: K(p,uu,brain); method in brief: as §5
[26] = Drug uptake in Hartley guinea pig CSF at 100 mg/kg, po measured at 3 hrs; assay type: ADME, organism-based, Cavia porcellus, Cerebrospinal fluid; design: dose 100 mg/kg, route oral; settings: read-out: Drug uptake; method in brief: as §3
[27] = Drug uptake in Hartley guinea pig CSF at 60 mg/kg, po measured at 12 hrs; assay type: ADME, organism-based, Cavia porcellus, Cerebrospinal fluid; design: dose 60 mg/kg, route oral; settings: read-out: Drug uptake; method in brief: as §3
[28] = system: Plasma; assay: Unbound plasma concentration in Sprague-Dawley rat at 60 mg/kg, po measured at 5 hrs; assay type: ADME, organism-based; design: dose 60 mg/kg, route oral; settings: in vivo; method in brief: as §6
[29] = system: Plasma; assay: Unbound plasma concentration in CD-1 mouse at 3 mg/kg, iv and 10 mg/kg, po measured at 4 hrs; assay type: ADME, organism-based; settings: in vivo; method in brief: as §2
[30] = Ratio of unbound drug level in brain to plasma in Hartley guinea pig at 60 mg/kg, po measured at 12 hrs; assay type: ADME, organism-based, Cavia porcellus; design: dose 60 mg/kg, route oral; settings: brain and plasma (unbound), read-out: K(p,uu,brain); method in brief: as §4
[31] = Dissociation constant, pKa of the compound by parallel capillary electrophoresis method; assay type: physicochemical
Method in brief: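 pKa determined by a 24-point parallel capillary electrophoresis method, quantitation by UV absorbance at 229 nm.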

K(p,uu,brain) [1]: 0.08 | Cp(f) [2]: 7 nM | Drug uptake(free) [3]: 12 nM | Drug uptake(free) [4]: 15 nM | Cp(f) [5]: 1700 nM | Cp(f) [6]: 5.8 nM | CLH [7]: 41 mL/min/kg | Drug uptake(free) [8]: 50 nM | concentration at 5 h [9]: 6.9 nM | Kp uu at 1 h [10]: 0.14 | CLint scaled at 1 µM [11]: 17 mL/min/kg | Kp uu at 3 h [12]: 0.03 | Cp(f) [13]: 3100 nM | Kp uu at 1 h [14]: 0.022 | Kp uu at 8 h [15]: > 1.7 | Cp(f) [16]: 300 nM | concentration at 4 h [17]: 84 nM | CLH [18]: 30 mL/min/kg | Cp(f) [19]: 1700 nM | concentration at 3 h [20]: 150 nM | concentration at 3 h [21]: 23 nM | Cp(f) [22]: 960 nM | Cmax [23]: 120 nM | concentration at 3 h [24]: 9.9 nM | Kp uu at 8 h [25]: 0.049 | concentration at 3 h [26]: 56 nM | concentration at 12 h [27]: 2.6 nM | Cp(f) [28]: 2700 nM | Cp(f) [29]: 78 nM | Kp uu at 12 h [30]: > 3.7 | pKa [31]: 5.8
SMILES: CN1C(=O)[C@]2(N=C1N)c1cc(-c3cccnc3F)ccc1O[C@H]1CCOC[C@@H]12
